Test results as given in PubChem BioAssay.
Activity calls are given as the source filed them.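 The calls were made as follows, unless noted: active = viability loss from added drug above about 55%, and viability with drug at most 40%, in both replicates (limit read from the data, passing the limit was not always enough); inconclusive = both conditions met in only one replicate; inactive = neither replicate meets both conditions.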

How the values were obtained:
[1] = SK-BR-3 cell growth inhibitors, pilot screen, 24 h, human (AID 572;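 active = viability at or below 10% of carrier control in both of two separate runs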;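 also: compound exposure lasted between 18 and 24 h rather than exactly 24 h; 100% = carrier-treated control wells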); details: SK-BR-3 viability, CellTiter-Glo luminescence, at 10 µM, stronger effect = lower value
[2] = HUVEC growth inhibition – cell-based, human, primary screen (AID 575;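 active = viability at or below 30% in both replicate assays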;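 also: 100% = median of untreated cell wells with 0.1% DMSO on each plate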); details: HUVEC proliferation, CellTiter-Glo luminescence, 72 h; at 10 µM; stronger effect = lower value
How it was run: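 Test system: HUVEC primary cells. Quantity: 1250 endothelial cells in each well. Dosing: single-point 10 µM, DMSO 0.1% final. Incubation: 72 h treatment at 37 °C. Measured by: CTG luminescence. Control set: DMSO cell controls and MePR drug controls. Plate: collagen-coated 384-well format.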

[3] = growth inhibitors of H69AR lung tumor, primary screen, human, duplicate replicates (AID 580;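 active = viability at or under a set limit in both replicates, limit being median viability minus 3 SD, cut at about 48% in these data, passing the limit was not always enough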;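 also: 100% = mean luminescence of untreated wells and 0% = no signal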); details: H69AR lung tumor cells viability, ATP luminescence, 72 h; at 10 µM; stronger effect = lower value
[4] = reversal of MRP1-mediated doxorubicin resistance, pilot screen, H69AR cells, doxorubicin co-treatment (AID 601); details: CellTiter-Glo, 72 h, at 10 µM; for differential viability (reversal): stronger effect = higher value
[5] = 384-well plate pilot, post-Golgi transport modulator project, inhibition of yeast transport mutant growth (AID 636; in the data active = inhibition above about 31%); details: absorbance 615 nm, about 18 h, stronger effect = higher value
[6] = growth suppression of yeast trafficking mutant, preliminary HTS, modulators of trafficking downstream of Golgi apparatus project, 1536-format plate, OD 615 nm (AID 637; in the data active = inhibition above about 30%); details: yeast transport mutant growth, absorbance 615 nm, 18 h; stronger effect = higher value
[7] = H69AR cells + 2 uM doxorubicin, measured here: viability with 2 uM doxorubicin, stronger effect = lower value
[8] = H69AR cells, compound alone cytotoxicity

SMILES	viability [1]	viability [2]	viability [3]	differential viability (reversal) ([4]; H69AR cells + 2 uM doxorubicin)	viability [4, 7] [%]	viability [4, 8] [%]	inhibition [5]	inhibition [6]
CC[C@H](C)C(=O)O[C@H]1C[C@@H](C)C=C2C=C[C@H](C)[C@H](CC[C@@H]3C[C@@H](O)CC(=O)O3)[C@H]21	110% (inactive)	50.6% (inactive)	72.2% (inactive)	-6.58% (inactive)	78.7	72.2	-1.82% (inactive)	2.83% (inactive)
COc1ccc(C(=O)NCCC(C)C)cc1S(=O)(=O)N1CCOCC1	98% (inactive)	98.8% (inactive)	102% (inactive)	7.34% (inactive)	94.2	102	-9.86% (inactive)	2.73% (inactive)
CN(Cc1nc(-c2ccncc2)no1)S(=O)(=O)c1ccc(Cl)cc1	115% (inactive)	87.2% (inactive)	88.9% (inactive)	-9.07% (inactive)	98	88.9	1.78% (inactive)	13.6% (inactive)
O=C(O)c1ccc(NC(=O)c2cccs2)cc1	87% (inactive)	94.7% (inactive)	92.5% (inactive)	12.8% (inactive)	79.7	92.5	-5.73% (inactive)	-4.55% (inactive)
CCCc1cc(=O)[nH]c(=S)[nH]1	101% (inactive)	97% (inactive)	84% (inactive)	2.76% (inactive)	81.2	84	0.78% (inactive)	0.17% (inactive)
Cc1[nH]nc2c1C(CCc1ccccc1)C(C#N)=C(N)O2 (centres undefined)	104% (inactive)	94.2% (inactive)	90.2% (inactive)	-2.73% (inactive)	92.9	90.2	4.11% (inactive)	15.8% (inactive)
CC(=O)c1ccc(N2CCN(C(=O)c3cc(C)on3)CC2)cc1	100% (inactive)	97.7% (inactive)	111% (inactive)	12.4% (inactive)	98.9	111	-6.99% (inactive)	-3.82% (inactive)
Cc1ccc2nc(/C(C#N)=N/O)[nH]c2c1	115% (inactive)	84.9% (inactive)	78.2% (inactive)	-2.1% (inactive)	80.3	78.2	-4.53% (inactive)	0% (inactive)
Cc1noc(C)c1CSc1nnc2scc(-c3ccc(Cl)cc3)n12	88% (inactive)	113% (inactive)	91.6% (inactive)	4.96% (inactive)	86.7	91.6	-8.63% (inactive)	1.13% (inactive)
CCN(CC(=O)Nc1ccc2c(c1)OCCO2)Cc1cc(=O)oc2cc(C)c(C)cc12	93% (inactive)	82.2% (inactive)	73.8% (inactive)	5.8% (inactive)	68	73.8	-5.75% (inactive)	3.09% (inactive)
O=C1C(Cl)=C(NCC2CCCO2)C(=O)N1CCc1ccccc1 (centres undefined)	75% (inactive)	111% (inactive)	87.4% (inactive)	8.39% (inactive)	79	87.4	-0.82% (inactive)	-4.03% (inactive)
O=c1[nH]c2cc3c(cc2cc1C(c1nnnn1C1CCCCC1)N1CCSCC1)OCCO3 (centres undefined)	97% (inactive)	93.1% (inactive)	98.8% (inactive)	-1.53% (inactive)	100	98.8	-0.81% (inactive)	1.45% (inactive)
COc1ccccc1OCCOCCn1cnc2ccccc2c1=O	87% (inactive)	93.8% (inactive)	87.7% (inactive)	-3.44% (inactive)	91.1	87.7	-5.75% (inactive)	0.97% (inactive)
CNC(=O)OC(C)CNS(=O)(=O)c1ccc(C)cc1 (centres undefined)	60% (inactive)	106% (inactive)	97% (inactive)	6.22% (inactive)	90.8	97	-7.4% (inactive)	0.55% (inactive)
Cc1cc(NC(=O)CCCC(=O)Nc2ccc(F)cc2)no1	101% (inactive)	96.8% (inactive)	97% (inactive)	-0.445% (inactive)	97.5	97	-1.56% (inactive)	-1.48% (inactive)
Cn1c(=O)cc(SCC(=O)NCc2cccnc2)c2ccccc21	92% (inactive)	109% (inactive)	92.7% (inactive)	8.73% (inactive)	83.9	92.7	-6.8% (inactive)	-1.82% (inactive)
Cn1c(Cl)cnc1C1CC(=O)c2cc(Cl)ccc2O1 (centres undefined)	112% (inactive)	15.5% (active)	2.09% (active)	0.045% (inactive)	2.04	2.09	-4.46% (inactive)	3.64% (inactive)
Cc1ccc2cc(CN(Cc3ccc(F)cc3)Cc3nnnn3C3CCCC3)c(=O)[nH]c2c1	100% (inactive)	71.2% (inactive)	78.7% (inactive)	4.34% (inactive)	74.4	78.7	-4.19% (inactive)	3.09% (inactive)
O=C1CC(c2ccccc2)Cc2nc(N3CCc4ccccc43)ncc21 (centres undefined)	79% (inactive)	108% (inactive)	76.5% (inactive)	12% (inactive)	64.6	76.5	-6.89% (inactive)	1.82% (inactive)
CCOC(=O)CSc1nnc(NCC(=O)OC(C)C)c(=O)[nH]1	102% (inactive)	93.9% (inactive)	93.3% (inactive)	1.93% (inactive)	91.4	93.3	-1.56% (inactive)	-3.61% (inactive)
CCN=C1SC(CC(=O)Nc2ccccc2OCC)C(=O)N1CC (centres undefined)	96% (inactive)	94.3% (inactive)	94.5% (inactive)	8.11% (inactive)	86.4	94.5	-2.05% (inactive)	-2.74% (inactive)
CC(=O)OCC1=C(C(=O)O)N2C(=O)[C@@H](NC(=O)Cc3cccs3)[C@H]2SC1	141% (inactive)	94.8% (inactive)	94.2% (inactive)	3.98% (inactive)	90.2	94.2	-4.81% (inactive)	8.5% (inactive)
Cc1ccc2nc(-c3ccc4c(c3)OCCO4)cc(C(=O)O)c2c1	89% (inactive)	104% (inactive)	101% (inactive)	5.86% (inactive)	95	101	-4.73% (inactive)	-6% (inactive)
Cc1ccc(-c2nn[nH]n2)cc1	109% (inactive)	112% (inactive)	107% (inactive)	-4.72% (inactive)	111	107	-4.79% (inactive)	2.18% (inactive)

SMILES	viability [1]	viability [2]	viability [3]	differential viability (reversal) ([4]; H69AR cells + 2 uM doxorubicin)	viability [4, 7] [%]	viability [4, 8] [%]	inhibition [5]	inhibition [6]
CCn1c(SCC(=O)Nc2ccc3c(c2)OCO3)nnc1-c1ccccc1O	96% (inactive)	92% (inactive)	101% (inactive)	13.5% (inactive)	87.2	101	-1.69% (inactive)	-0.33% (inactive)
CC(COc1ccccc1)N(CCCl)Cc1ccccc1 (centres undefined)	107% (inactive)	78.2% (inactive)	56.1% (inactive)	9.34% (inactive)	46.7	56.1	-0.65% (inactive)	-3.33% (inactive)
CC(CCc1ccccc1)NC(=O)C1CCN(S(=O)(=O)c2cnc[nH]2)CC1 (centres undefined)	110% (inactive)	96.4% (inactive)	91.3% (inactive)	10.2% (inactive)	81.1	91.3	-9.73% (inactive)	-3.45% (inactive)
N[C@@H](Cc1ccc(O)c(I)c1)C(=O)O	87% (inactive)	87.5% (inactive)	105% (inactive)	15.7% (inactive)	89.3	105	-4.81% (inactive)	-1.33% (inactive)
COc1ccc(NC(=O)N(C2CCCCC2)C2CCN(C(C)C)CC2)c(OC)c1	87% (inactive)	100% (inactive)	103% (inactive)	19.4% (inactive)	83.2	103	-2.73% (inactive)	-7.87% (inactive)
CC(=O)Nc1c(C(=O)O)[nH]c2ccccc12	103% (inactive)	97.9% (inactive)	104% (inactive)	3.33% (inactive)	101	104	-4.46% (inactive)	-8.36% (inactive)
Nn1c(SCC(=O)NC2CCCCC2)nnc1-c1ccc(Cl)cc1	89% (inactive)	104% (inactive)	91.6% (inactive)	8.96% (inactive)	82.7	91.6	-6.16% (inactive)	3.71% (inactive)
Cc1cccc(NC(=O)CC2CCC2)c1	87% (inactive)	102% (inactive)	99.8% (inactive)	-2.9% (inactive)	103	99.8	-5.75% (inactive)	4.55% (inactive)
Cc1cccc(N(C)C(=S)Oc2ccc3ccccc3c2)c1	89% (inactive)	109% (inactive)	97.1% (inactive)	13% (inactive)	84.1	97.1	0.26% (inactive)	1.83% (inactive)
Fc1ccccc1Cn1nnc2c(-n3ccnc3)ncnc21	115% (inactive)	99.9% (inactive)	92.3% (inactive)	15.2% (inactive)	77.1	92.3	-3.01% (inactive)	-3.71% (inactive)
C=CCn1c(SCC(=O)c2ccccc2)nnc1-c1ccc2c(c1)OCO2	97% (inactive)	107% (inactive)	100% (inactive)	-2.68% (inactive)	103	100	-1.78% (inactive)	-3.06% (inactive)
C=C(C)Cn1c(CCCNC(=O)C(C)(C)C)nc2ccccc21	104% (inactive)	92.9% (inactive)	102% (inactive)	0.305% (inactive)	101	102	-3.47% (inactive)	-4% (inactive)
Cn1c(-c2ccccc2)cnc1SCc1nc2ccccc2c(=O)[nH]1	107% (inactive)	105% (inactive)	101% (inactive)	18.1% (inactive)	82.5	101	-2.53% (inactive)	4.18% (inactive)
COc1ccccc1-c1noc(-c2ccco2)n1	102% (inactive)	91% (inactive)	90.7% (inactive)	-2.78% (inactive)	93.5	90.7	0% (inactive)	-3.55% (inactive)
O=C(NC1(C(F)(F)F)C(=O)Nc2c1c(=O)[nH]c(=O)n2Cc1ccco1)C1CCCCC1 (centres undefined)	106% (inactive)	97.6% (inactive)	97.9% (inactive)	17.5% (inactive)	80.4	97.9	-6.49% (inactive)	-1.82% (inactive)
O=C(c1c(Cl)nc2sccn12)N(C(=O)c1c(Cl)nc2sccn12)c1ccc(Cl)cn1	131% (inactive)	43.6% (inactive)	70.8% (inactive)	-7.89% (inactive)	78.7	70.8	-3.38% (inactive)	3.11% (inactive)
Cc1nc2ccc(F)cc2cc1C(=O)NCC1CCCO1 (centres undefined)	89% (inactive)	90.3% (inactive)	85.2% (inactive)	-12.1% (inactive)	97.3	85.2	-8.9% (inactive)	3.27% (inactive)
CCc1c(C)nc2ncnn2c1N1CCC(C(=O)NCc2cccc(OC)c2)CC1	134% (inactive)	85.8% (inactive)	89.9% (inactive)	-9.81% (inactive)	99.7	89.9	-3.7% (inactive)	-1.29% (inactive)
N#Cc1cnc(SCCc2ccccc2)nc1N	78% (inactive)	102% (inactive)	97.8% (inactive)	6.68% (inactive)	91.2	97.8	-5.14% (inactive)	0% (inactive)
CCc1ccc(NC(=O)CS(=O)CC(=O)NC(C)CCc2ccco2)cc1 (centres undefined)	120% (inactive)	93.1% (inactive)	106% (inactive)	11.5% (inactive)	94.3	106	-1.56% (inactive)	-4.59% (inactive)
O=C(c1ccco1)N1CCN(CC2CC3C=CC2C3)CC1 (centres undefined)	91% (inactive)	110% (inactive)	95.8% (inactive)	5.7% (inactive)	90.1	95.8	-1.43% (inactive)	-2.13% (inactive)
Cc1cnc(C(=O)NCCc2ccc(S(=O)(=O)NC(=O)NC3CCCCC3)cc2)cn1	94% (inactive)	94.9% (inactive)	89.3% (inactive)	-16.6% (inactive)	106	89.3	1.04% (inactive)	2% (inactive)
O=C(CN(C1CCCCC1)S(=O)(=O)c1ccccc1)NCc1cccnc1	83% (inactive)	103% (inactive)	96% (inactive)	3.4% (inactive)	92.6	96	-6.76% (inactive)	-0.55% (inactive)
Cc1ccc(Cl)cc1N1CCN(C(=O)CN2C(=O)c3cccc4cccc2c34)CC1	94.5% (inactive)	66.6% (inactive)	72.1% (inactive)	-4.18% (inactive)	76.3	72.1	-4.42% (inactive)	3.65% (inactive)
